Experimental data published in PMC8237303 (Heliyon, 2021).

Experiments:
[1] = system: GABA A receptor (Agonist site); assay: [3H]-Muscimol binding assay; settings: 0.1 mM l-menthol; Rat cerebellum
[2] = target: Neuropeptide Y1 receptor (Human) (Homo sapiens, UniProt P25929); assay: [125I]-Peptide YY; type: binding; settings: 0.1 mM l-menthol; Human receptor (Non-recombinant)
[3] = target: Bradykinin B2 receptor (Human) (Homo sapiens, UniProt P30411); assay: [3H]-Bradykinin binding assay; settings: 0.1 mM l-menthol; Human recombinant
[4] = system: Glutamate (NMDA polyamine site); assay: [3H]-Ifenprodil binding assay; settings: 0.1 mM l-menthol; Rat cerebral cortex
Vasopressin V1 receptor = Vasopressin V1 receptor (Rattus norvegicus, UniProt P30560); assay: [3H]-Vasopressin, 8-L-Arginine binding assay; settings: 0.1 mM l-menthol; Rat liver
[5] = target: Glutamate receptor (NMDAglycine site) (Rattus norvegicus, UniProt P35439); assay: [3H]-MDL105,519 binding assay; settings: 0.1 mM l-menthol; Rat cerebral cortex
[6] = target: Neuropeptide Y2 receptor (Human) (Homo sapiens, UniProt P49146); assay: [125I]-Peptide YY; type: binding; settings: 0.1 mM l-menthol; Human receptor (Non-recombinant)
[7] = system: GABA A receptor (Benzodiazepine site); assay: [3H]-Flunitrazepam binding assay; settings: 0.1 mM l-menthol; Rat whole brain
[8] = target: Dopamine D3 receptor (Human) (Homo sapiens, UniProt P35462); assay: R-; type: binding; settings: 0.1 mM l-menthol; Human recombinant
α1B-Adrenergic receptor = α1B-Adrenergic receptor (Rattus norvegicus, UniProt P15823); assay: [3H]-Prazosin binding assay; settings: 0.1 mM l-menthol; Rat liver
[9] = target: Cannabinoid CB1 receptor (Human) (Homo sapiens, UniProt P21554); assay: [3H]-CP-55,940 binding assay; settings: 0.1 mM l-menthol; Human recombinant
[10] = target: Histamine H1 receptor (Human) (Homo sapiens, UniProt P35367); assay: [3H]-Pyrilamine binding assay; settings: 0.1 mM l-menthol; Human recombinant
K Channel SkCa = assay: [125I]-Apamin binding assay; settings: 0.1 mM l-menthol; Rat whole brain
[11] = target: β1-Adrenergic receptor (Human) (Homo sapiens, UniProt P08588); assay: [3H]-; type: binding; settings: 0.1 mM l-menthol; Human recombinant
[12] = target: Opiate δ receptor (Human) (Homo sapiens, UniProt P41143); assay: [3H]-Naltrindole binding assay; settings: 0.1 mM l-menthol; Human recombinant
[13] = target: Dopamien D1 receptor (Human) (Homo sapiens, UniProt P21728); assay: [3H]–SCH–23390 hydrochloride binding assay; settings: 0.1 mM l-menthol; Human recombinant
K channel KA = assay: [125I]-Dendrotoxin binding assay; settings: 0.1 mM l-menthol; Rat cerebral cortex
mouse ambulation = assay: Measurement of mouse ambulatory activity; type: in vivo; settings: mice
Summary of the method: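 Ambulometer (SAM-10) recording; 30-min adaptation, then s.c. saline or 100, 200, 400 or 800 mg/kg test compound; n = 19–20 mice per group. Each mouse's activity normalized to its total adaptation-period activity, binned per 10 min (median, quartiles); total normalized activity over 60 min post-dose compared by Kruskal-Wallis then Wilcoxon versus vehicle, P < 0.05.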

Na Channel = type: binding; settings: 0.1 mM l-menthol; Rat whole brain
[14] = target: Endothelin ETB receptor (Human) (Homo sapiens, UniProt P24530); assay: [125I]-Endothelin-1; type: binding; settings: 0.1 mM l-menthol; Human recombinant
[15] = target: Adenosine transporter (Human) (Homo sapiens, UniProt Q99808); assay: [3H]-S-; type: binding; settings: 0.1 mM l-menthol; Human receptor
[16] = target: Opiate μ receptor (Human) (Homo sapiens, UniProt P35372); assay: [3H]-Diprenorphine binding assay; settings: 0.1 mM l-menthol; Human recombinant
[17] = target: Bradykinin B1 receptor (Human) (Homo sapiens, UniProt P46663); assay: [3H]-Kallidin; type: binding; settings: 0.1 mM l-menthol; Human recombinant
[18] = system: GABA A receptor (Picrotoxin site); assay: [3H]-EBOB binding assay; parameters: species or system Rat
CRF1 receptor (Human) = target: T1, CRF1 receptor (Human) (Homo sapiens, UniProt P34998); assay: [125I]-Corticotropin Releasing Factor; type: binding; settings: 0.1 mM l-menthol; Human recombinant
T1 sequence (P34998 24-415): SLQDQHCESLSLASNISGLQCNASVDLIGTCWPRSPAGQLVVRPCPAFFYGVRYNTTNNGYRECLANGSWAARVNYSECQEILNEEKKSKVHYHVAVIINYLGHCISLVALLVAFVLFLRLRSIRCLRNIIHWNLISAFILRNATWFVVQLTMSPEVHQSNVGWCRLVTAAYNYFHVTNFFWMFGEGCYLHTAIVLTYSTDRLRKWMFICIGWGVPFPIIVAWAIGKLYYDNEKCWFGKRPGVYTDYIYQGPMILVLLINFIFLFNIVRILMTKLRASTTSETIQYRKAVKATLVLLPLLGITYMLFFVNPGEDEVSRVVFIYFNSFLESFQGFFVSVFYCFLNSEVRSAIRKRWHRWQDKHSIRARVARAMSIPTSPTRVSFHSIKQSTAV

[19] = target: Muscarinic M3 receptor (Human) (Homo sapiens, UniProt P20309); type: binding; settings: 0.1 mM l-menthol; Human recombinant
[20] = target: Serotonin 5HT2A receptor (Human) (Homo sapiens, UniProt P28223); assay: [3H]-Ketanserin hydrochloride binding assay; settings: 0.1 mM l-menthol; Human recombinant
VIP 1 receptor (Human) = VIP 1 receptor (Human) (Homo sapiens, UniProt P32241); assay: [125I]-Vasoactive Intestinal Polypeptide binding assay; settings: 0.1 mM l-menthol; Human receptor (Non-recombinant)
K Channel KATP = assay: [3H]-Glybenclamide binding assay; settings: 0.1 mM l-menthol; Rat whole brain
[21] = target: Muscarinic M2 receptor (Human) (Homo sapiens, UniProt P08172); assay: [3H]-Scopolamine Methyl Chloride binding assay; settings: 0.1 mM l-menthol; Human recombinant
[22] = system: Glutamate receptor (Kainate); assay: [3H]-Kainic Acid binding assay; settings: 0.1 mM l-menthol; Rat whole brain
[23] = target: Dopamine transporter (Human) (Homo sapiens, UniProt Q01959); assay: [3H]-WIN35,428 binding assay
PAF receptor = assay: 1-O-Hexadecyl-[3H]-Platelet Activating Factor; type: binding; settings: 0.1 mM l-menthol; Rabbit platelet
[24] = target: Neurokinin NK3 receptor (Human) (Homo sapiens, UniProt P29371); assay: [125I]-Neurokinin B; type: binding; settings: 0.1 mM l-menthol; Human recombinant
Neurokinin NK3 receptor (Human), sequence (P29371 whole entry): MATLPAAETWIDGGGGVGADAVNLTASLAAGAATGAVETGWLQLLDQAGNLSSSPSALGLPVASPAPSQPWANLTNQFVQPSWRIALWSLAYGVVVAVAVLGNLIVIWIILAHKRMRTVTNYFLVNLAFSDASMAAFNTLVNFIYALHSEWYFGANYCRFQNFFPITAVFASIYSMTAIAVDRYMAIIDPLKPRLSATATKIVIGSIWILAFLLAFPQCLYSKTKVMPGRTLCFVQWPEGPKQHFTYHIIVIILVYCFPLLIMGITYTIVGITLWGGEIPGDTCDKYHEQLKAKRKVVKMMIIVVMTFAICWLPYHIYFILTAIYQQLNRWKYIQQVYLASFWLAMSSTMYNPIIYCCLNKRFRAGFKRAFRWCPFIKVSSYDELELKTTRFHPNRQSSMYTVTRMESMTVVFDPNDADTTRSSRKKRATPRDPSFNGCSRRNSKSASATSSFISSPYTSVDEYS

Dopamine transporter (Human), sequence (Q01959 whole entry): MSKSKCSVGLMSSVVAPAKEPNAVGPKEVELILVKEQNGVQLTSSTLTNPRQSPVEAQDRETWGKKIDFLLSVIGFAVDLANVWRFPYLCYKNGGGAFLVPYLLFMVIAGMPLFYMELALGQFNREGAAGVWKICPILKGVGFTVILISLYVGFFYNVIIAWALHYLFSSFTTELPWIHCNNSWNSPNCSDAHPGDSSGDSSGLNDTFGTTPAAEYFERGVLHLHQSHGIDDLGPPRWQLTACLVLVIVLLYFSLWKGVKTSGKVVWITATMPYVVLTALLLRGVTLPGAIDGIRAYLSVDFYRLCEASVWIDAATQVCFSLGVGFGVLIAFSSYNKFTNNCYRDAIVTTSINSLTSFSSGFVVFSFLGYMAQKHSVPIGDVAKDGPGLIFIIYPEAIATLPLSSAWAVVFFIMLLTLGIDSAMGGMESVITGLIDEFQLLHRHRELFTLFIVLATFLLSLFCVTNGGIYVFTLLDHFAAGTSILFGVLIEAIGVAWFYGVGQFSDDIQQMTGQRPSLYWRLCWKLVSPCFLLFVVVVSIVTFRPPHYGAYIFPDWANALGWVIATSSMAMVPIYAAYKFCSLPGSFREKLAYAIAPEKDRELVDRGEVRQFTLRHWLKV
Dopamien D1 receptor (Human), sequence (P21728 whole entry): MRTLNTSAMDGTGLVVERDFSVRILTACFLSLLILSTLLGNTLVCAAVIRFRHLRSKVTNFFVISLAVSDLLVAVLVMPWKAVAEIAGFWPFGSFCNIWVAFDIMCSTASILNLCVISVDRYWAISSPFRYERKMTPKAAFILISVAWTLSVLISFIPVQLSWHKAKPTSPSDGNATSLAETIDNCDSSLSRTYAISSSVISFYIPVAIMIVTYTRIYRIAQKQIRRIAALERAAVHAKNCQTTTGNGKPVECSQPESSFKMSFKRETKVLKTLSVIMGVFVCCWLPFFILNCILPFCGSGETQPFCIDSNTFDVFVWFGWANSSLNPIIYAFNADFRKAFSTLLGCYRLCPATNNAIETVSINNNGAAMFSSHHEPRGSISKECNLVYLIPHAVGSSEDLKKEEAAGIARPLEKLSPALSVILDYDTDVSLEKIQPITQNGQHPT
Neuropeptide Y2 receptor (Human), sequence (P49146 whole entry): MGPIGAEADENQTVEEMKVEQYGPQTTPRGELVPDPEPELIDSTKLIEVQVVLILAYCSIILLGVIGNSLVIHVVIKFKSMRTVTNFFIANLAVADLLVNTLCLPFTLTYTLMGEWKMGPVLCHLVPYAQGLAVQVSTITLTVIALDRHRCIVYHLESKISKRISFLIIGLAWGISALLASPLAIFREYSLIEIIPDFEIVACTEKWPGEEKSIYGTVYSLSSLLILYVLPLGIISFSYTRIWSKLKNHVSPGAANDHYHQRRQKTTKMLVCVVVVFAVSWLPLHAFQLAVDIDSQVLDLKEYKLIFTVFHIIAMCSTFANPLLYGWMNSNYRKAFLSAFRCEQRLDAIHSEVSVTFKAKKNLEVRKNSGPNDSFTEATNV
Serotonin 5HT2A receptor (Human), sequence (P28223 whole entry): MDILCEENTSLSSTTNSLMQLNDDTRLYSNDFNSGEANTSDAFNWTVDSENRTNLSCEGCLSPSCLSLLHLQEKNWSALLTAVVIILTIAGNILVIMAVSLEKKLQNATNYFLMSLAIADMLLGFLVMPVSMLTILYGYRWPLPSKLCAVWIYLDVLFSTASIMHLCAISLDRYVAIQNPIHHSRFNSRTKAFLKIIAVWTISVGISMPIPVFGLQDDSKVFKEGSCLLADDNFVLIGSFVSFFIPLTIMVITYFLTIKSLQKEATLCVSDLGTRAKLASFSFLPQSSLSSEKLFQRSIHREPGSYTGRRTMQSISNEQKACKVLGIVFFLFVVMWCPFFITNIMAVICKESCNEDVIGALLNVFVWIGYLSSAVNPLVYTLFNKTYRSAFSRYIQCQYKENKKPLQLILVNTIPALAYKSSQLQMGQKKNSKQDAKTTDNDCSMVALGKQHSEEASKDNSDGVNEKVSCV
Histamine H1 receptor (Human), sequence (P35367 whole entry): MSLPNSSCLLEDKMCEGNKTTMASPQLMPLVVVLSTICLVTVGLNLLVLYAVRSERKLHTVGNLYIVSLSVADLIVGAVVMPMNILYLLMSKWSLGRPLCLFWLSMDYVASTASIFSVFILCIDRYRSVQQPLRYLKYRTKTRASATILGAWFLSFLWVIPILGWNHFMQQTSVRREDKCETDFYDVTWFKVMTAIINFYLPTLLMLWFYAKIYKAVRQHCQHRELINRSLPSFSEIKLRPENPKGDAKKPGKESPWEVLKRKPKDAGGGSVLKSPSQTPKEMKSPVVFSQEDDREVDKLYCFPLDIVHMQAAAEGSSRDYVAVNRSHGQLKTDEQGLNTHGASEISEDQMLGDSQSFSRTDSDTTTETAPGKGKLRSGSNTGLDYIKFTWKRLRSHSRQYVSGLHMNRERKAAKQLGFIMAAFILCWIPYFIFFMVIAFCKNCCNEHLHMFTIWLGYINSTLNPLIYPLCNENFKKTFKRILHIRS
VIP 1 receptor (Human), sequence (P32241 31-457): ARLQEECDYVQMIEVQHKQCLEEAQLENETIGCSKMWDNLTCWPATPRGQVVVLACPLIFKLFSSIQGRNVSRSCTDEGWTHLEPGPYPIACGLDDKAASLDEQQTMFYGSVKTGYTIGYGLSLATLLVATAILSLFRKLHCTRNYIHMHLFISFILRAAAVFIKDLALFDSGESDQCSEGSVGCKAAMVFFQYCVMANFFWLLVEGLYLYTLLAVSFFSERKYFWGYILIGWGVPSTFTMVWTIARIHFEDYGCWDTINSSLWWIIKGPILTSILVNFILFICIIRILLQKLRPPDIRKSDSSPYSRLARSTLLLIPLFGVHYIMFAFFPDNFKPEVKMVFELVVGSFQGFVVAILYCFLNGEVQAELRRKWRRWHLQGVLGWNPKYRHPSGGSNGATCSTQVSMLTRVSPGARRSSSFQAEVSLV
Neuropeptide Y1 receptor (Human), sequence (P25929 whole entry): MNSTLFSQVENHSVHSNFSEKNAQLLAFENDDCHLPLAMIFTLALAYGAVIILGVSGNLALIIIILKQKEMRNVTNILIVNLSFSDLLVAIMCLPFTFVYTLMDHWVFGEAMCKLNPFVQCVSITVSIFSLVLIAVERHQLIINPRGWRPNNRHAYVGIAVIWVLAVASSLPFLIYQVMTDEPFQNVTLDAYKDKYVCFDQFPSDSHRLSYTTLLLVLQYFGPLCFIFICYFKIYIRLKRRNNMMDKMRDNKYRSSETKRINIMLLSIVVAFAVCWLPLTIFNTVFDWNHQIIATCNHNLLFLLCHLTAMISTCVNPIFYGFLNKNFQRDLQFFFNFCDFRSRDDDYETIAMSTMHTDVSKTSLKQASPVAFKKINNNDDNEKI
Bradykinin B1 receptor (Human), sequence (P46663 whole entry): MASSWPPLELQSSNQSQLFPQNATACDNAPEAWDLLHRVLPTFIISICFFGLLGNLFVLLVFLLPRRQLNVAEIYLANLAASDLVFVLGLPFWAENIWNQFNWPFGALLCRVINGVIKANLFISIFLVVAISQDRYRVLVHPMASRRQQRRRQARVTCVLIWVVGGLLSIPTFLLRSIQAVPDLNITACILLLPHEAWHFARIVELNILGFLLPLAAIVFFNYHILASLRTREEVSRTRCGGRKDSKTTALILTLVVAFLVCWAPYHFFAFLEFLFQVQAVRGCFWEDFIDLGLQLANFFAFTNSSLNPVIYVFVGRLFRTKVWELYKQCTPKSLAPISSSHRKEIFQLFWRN
Endothelin ETB receptor (Human), sequence (P24530 27-442): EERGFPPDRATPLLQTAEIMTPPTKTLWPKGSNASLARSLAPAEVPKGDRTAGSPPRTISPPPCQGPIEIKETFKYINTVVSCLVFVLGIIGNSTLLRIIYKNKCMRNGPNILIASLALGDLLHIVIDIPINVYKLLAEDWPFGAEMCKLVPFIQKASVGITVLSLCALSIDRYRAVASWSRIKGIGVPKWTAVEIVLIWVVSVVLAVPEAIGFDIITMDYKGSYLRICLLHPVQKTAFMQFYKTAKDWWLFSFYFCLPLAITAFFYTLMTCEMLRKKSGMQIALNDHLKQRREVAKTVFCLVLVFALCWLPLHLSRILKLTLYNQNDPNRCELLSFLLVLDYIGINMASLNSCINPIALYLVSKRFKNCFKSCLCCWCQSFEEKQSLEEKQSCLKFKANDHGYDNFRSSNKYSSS
Opiate δ receptor (Human), sequence (P41143 whole entry): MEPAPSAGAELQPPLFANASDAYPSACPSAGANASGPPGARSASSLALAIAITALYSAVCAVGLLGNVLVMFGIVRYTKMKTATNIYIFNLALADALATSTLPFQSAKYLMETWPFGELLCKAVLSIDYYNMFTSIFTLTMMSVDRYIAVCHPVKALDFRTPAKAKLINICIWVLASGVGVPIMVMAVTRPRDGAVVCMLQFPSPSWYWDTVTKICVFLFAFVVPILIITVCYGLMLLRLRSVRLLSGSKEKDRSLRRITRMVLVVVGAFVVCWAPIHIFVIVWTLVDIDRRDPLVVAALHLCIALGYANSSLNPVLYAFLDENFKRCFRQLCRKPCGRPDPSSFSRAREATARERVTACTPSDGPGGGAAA

## CC(C)[C@@H]1CC[C@@H](C)C[C@H]1O [l-menthol]
[1]
  Inhibition by l-Menthol (%): 0.2%
[2]
  Inhibition by l-Menthol (%): 0.86%
[3]
  Inhibition by l-Menthol (%): 7.88%
[4]
  Inhibition by l-Menthol (%): 3.79%
Vasopressin V1 receptor
  Inhibition by l-Menthol (%): 0%
[5]
  Inhibition by l-Menthol (%): 2.56%
[6]
  Inhibition by l-Menthol (%): 0%
[7]
  Inhibition by l-Menthol (%): 1.37%
[8]
  Inhibition by l-Menthol (%): 6.32%
α1B-Adrenergic receptor
  Inhibition by l-Menthol (%): 1.76%
[9]
  Inhibition by l-Menthol (%): 9.12%
[10]
  Inhibition by l-Menthol (%): 0%
K Channel SkCa
  Inhibition by l-Menthol (%): 2.36%
[11]
  Inhibition by l-Menthol (%): 0%
[12]
  Inhibition by l-Menthol (%): 0.3%
[13]
  Inhibition by l-Menthol (%): 0%
K channel KA
  Inhibition by l-Menthol (%): 5.11%
Mouse ambulation; 100-800 mg/kg s.c., Kruskal-Wallis test P < 0.0001
  Dose dependence of the ambulation-promoting effect: dose dependent
Mouse ambulation; subcutaneous 100-800 mg/kg
  Time of maximum ambulatory activity after administration: 5 min
Na Channel
  Inhibition by l-Menthol (%): 14.04%
[14]
  Inhibition by l-Menthol (%): 3.39%
[15]
  Inhibition by l-Menthol (%): 0.68%
[16]
  Inhibition by l-Menthol (%): 0%
[17]
  Inhibition by l-Menthol (%): 6.03%
[18]
  Concentration dependence of inhibition of the [3H]-EBOB binding: concentration-dependent
[18]; 0.1 mM l-menthol, Rat cerebral cortex
  Inhibition by l-Menthol (%): 20.9%
[18]; read-out: IC50 for inhibition of the [3H]-EBOB binding, rat cerebral cortex preparation, 7 concentrations, duplicate
  IC50: 554 µM
[18]; read-out: Ki (mol/L), inhibition of the binding of [3H]-EBOB, GABAA (Picrotoxin site), Ki=IC50/(1+[L/Kd])
  Ki: 0.000288 mol/L
CRF1 receptor (Human)
  Inhibition by l-Menthol (%): 0%
[19]
  Inhibition by l-Menthol (%): 0%
[20]
  Inhibition by l-Menthol (%): 8.32%
VIP 1 receptor (Human)
  Inhibition by l-Menthol (%): 2.48%
K Channel KATP
  Inhibition by l-Menthol (%): 2.08%
[21]
  Inhibition by l-Menthol (%): 0.37%
[22]
  Inhibition by l-Menthol (%): 0.14%
[23]
  Concentration dependence of inhibition of the [3H]-WIN35,428 binding: concentration-dependent
[23]; 0.1 mM l-menthol, Human recombinant
  Inhibition by l-Menthol (%): 20.67%
[23]; read-out: IC50 for inhibition of the [3H]-WIN35,428 binding, human recombinant dopamine transporter, 7 concentrations, duplicate
  IC50: 719 µM
[23]; read-out: Ki (mol/L), inhibition of the binding of [3H]-WIN35,428, Dopamine transporter (Human), Ki=IC50/(1+[L/Kd])
  Ki: 0.000615 mol/L
PAF receptor
  Inhibition by l-Menthol (%): 0%
[24]
  Inhibition by l-Menthol (%): 4.65%
